# How the values were obtained:
# [1] = Tissue distribution study in mice after IP dosing; assay type: in vivo; settings: 20 mg/kg IP
# Method in brief: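 Non-tumour-bearing mice received a single IP dose of test compound at 20 mg kg⁻¹, given as a 1 mg ml⁻¹ formulation in 10:10:80 DMSO:Tween80:water. Compound residence in tissues was followed after dosing.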
# [2] = test system: Raji Burkitt B-cell lymphoma; experiment: 96h MTT assay using Raji Burkitt B-cell lymphoma; assay type: cell-based; settings: Homo sapiens, Raji cells
Compound,detectability in tissues seven days after IP administration [1],EC50 [2] [nM]
CC(C)Cc1nn(C)c(=O)c2c(SCCCO)n(Cc3ccc(C#CCCCOc4ccc(C[C@H](N)C(=O)O)cc4)c4ccccc34)cc12 [Compound 10],detectable in all tissues,–
CC(C)Cc1nn(C)c(=O)c2c(SCCCO)n(Cc3ccc(NCCCCCNC(=O)[C@@H](N)CCC(N)=O)nc3)cc12 [Compound 12],–,~100

# From article PMC4917231 (MedChemComm, 2016)
